What all share (type): functional, organism-based
In experiment [1] the test system is Mus musculus. Kind of experiment: Antineoplastic activity in P-388-infected CDF1 mice, administered intraperitoneally at a dose (10 mg/kg), calculated as Percent treated /control (T/C). An outline of the steps:
(§1)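 P-388 leukaemia cells (1 × 10^6 per animal) implanted into the peritoneal cavity of CDF1 recipient mice. Drug reconstituted in 0.3% Klucel and given ip on a day 1 schedule. Survival checked daily for at least 30 days; survival time expressed as percent treated/control (T/C).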

Experiment [2] relates to Mus musculus. The experiment can be described thus: Antineoplastic activity in P-388-tumor cell infected CDF1 mice, administered intraperitoneally at a dose (10 mg/kg), calculated as Median survival time (MST). An outline of the steps: as §1
Experiment [3] concerns Mus musculus. The experiment can be described thus: Antineoplastic activity in P-388-tumor cell infected CDF1 mice, administered intraperitoneally at a dose (6 mg/kg), calculated as Median survival time (MST). An outline of the steps:
as §1

The test system of experiment [4] is Mus musculus. The experiment can be described thus: Antineoplastic activity in P-388-tumor cell infected CDF1 mice, administered intraperitoneally at a dose (1.5 mg/kg), calculated as Median survival time (MST). An outline of the steps: as §1
In experiment [5] the test system is Mus musculus. Kind of experiment: Antineoplastic activity in P-388-infected CDF1 mice, administered intraperitoneally at a dose (3mg/kg), calculated as Percent treated /control (T/C). The essentials:
as §1

Experiment [6] concerns Mus musculus. Kind of experiment: Antineoplastic activity in P-388-tumor cell infected CDF1 mice, administered intraperitoneally at a dose (3mg/kg), calculated as Median survival time (MST). An outline of the steps:
as §1

Experiment [7] relates to Mus musculus. The experiment can be described thus: Antineoplastic activity in P-388-infected CDF1 mice, administered intraperitoneally at a dose (1.5 mg/kg), calculated as Percent treated /control (T/C). The essentials: as §1
For experiment [8], the system named is Mus musculus. Kind of experiment: Antineoplastic activity in P-388-infected CDF1 mice, administered intraperitoneally at a dose (6 mg/kg), calculated as Percent treated /control (T/C). An outline of the steps:
as §1

Values joined by “and” are separate entries in the source; they are usually repeats but may differ in a detail not shown here. Identical values can stand only once.

On to “1-Hydroxy-3,4-diaminocyclohexane-Cl2-Platinum II Complex”, for which the T/C (commonly the ratio of treated to control) in the experiment with Mus musculus [1] is 161% and 141%. The MST in the experiment on Mus musculus [2] was 15.8 days and 13.8 days.

With CISPLATIN, the results for the MST in the experiment on Mus musculus [3], in the experiment with Mus musculus [4] and in the experiment with Mus musculus [6] were 24.5 days, 15.5 days and 18.5 days, respectively. The figures for the T/C in the experiment on Mus musculus [5], in the experiment on Mus musculus [7] and in the experiment on Mus musculus [8] were 188%, 158% and 249%, respectively.

Values taken from ChEMBL document CHEMBL1124326, “Synthesis and P-388 antitumor properties of the four diastereomeric 1-hydroxy-3,4-diaminocyclohexane-Cl2PtII complexes” (J Med Chem, 1989).
